Experimental data: ChEMBL document CHEMBL4330069, “Boosting the efficacy of anti-MRSA β-lactam antibiotics via an easily accessible, non-cytotoxic and orally bioavailable FtsZ inhibitor” (Eur J Med Chem, 2019)
Values after ≈ are worked out from the molar mass of the structure shown.

Key:
Assay type in all cases: functional
[1] = tested on: Staphylococcus aureus; test: Synergistic antibacterial activity against multidrug-resistant Staphylococcus aureus isolate 1717 assessed as fractional Inhibitory concentration index in presence of methicillin by broth microdilution assay
Summary of the method: (§1)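 CLSI broth microdilution run on clinical MRSA isolates with each β-lactam alone, the test agent alone, and the two combined; agents dissolved in DMSO. Growth inhibition was read by eye. FIC index = FIC(compound) + FIC(β-lactam), where each FIC is the MIC in combination divided by the MIC alone. An index ≤0.5 was taken as synergy.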

[2] = tested on: Staphylococcus aureus; test: Synergistic antibacterial activity against multidrug-resistant Staphylococcus aureus isolate 757 in presence of methicillin by broth microdilution assay
[3] = tested on: Staphylococcus aureus; test: Synergistic antibacterial activity against multidrug-resistant Staphylococcus aureus isolate 3411 in presence of amoxicillin by broth microdilution assay
Summary of the method: (§2)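 CLSI broth microdilution on clinical MRSA isolates. MICs were measured for the β-lactam alone, the test agent alone and the two combined. Compounds were dissolved in DMSO, and growth inhibition was scored by eye. FIC index is the sum, over both agents, of MIC in combination divided by MIC alone. An FIC index ≤0.5 was taken as synergy.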

[4] = tested on: Staphylococcus aureus; test: Antibacterial activity against multidrug-resistant Staphylococcus aureus isolate 2895 by broth microdilution assay
Summary of the method: (§3)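 Broth microdilution MIC per CLSI guidelines against clinical MRSA isolates, for β-lactams and test compound alone and in combination. Compounds were dissolved in DMSO. Growth was read by eye, in duplicate. FIC index = FIC(compound) + FIC(drug); synergy defined as FIC index ≤0.5.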

[5] = tested on: Staphylococcus aureus; test: Antibacterial activity against multidrug-resistant Staphylococcus aureus isolate 85 by broth microdilution assay; summary of the method: as §3
[6] = tested on: Staphylococcus aureus; test: Synergistic antibacterial activity against multidrug-resistant Staphylococcus aureus isolate 254 in presence of meropenem by broth microdilution assay; summary of the method: as §2
[7] = tested on: Staphylococcus aureus; test: Synergistic antibacterial activity against multidrug-resistant Staphylococcus aureus isolate 1344 assessed as fractional Inhibitory concentration index in presence of amoxicillin by broth microdilution assay; summary of the method: as §1
[8] = tested on: Staphylococcus aureus; test: Synergistic antibacterial activity against multidrug-resistant Staphylococcus aureus isolate 1749 assessed as fractional Inhibitory concentration index in presence of cefuroxime by broth microdilution assay; summary of the method: as §1
[9] = tested on: Staphylococcus aureus; test: Synergistic antibacterial activity against multidrug-resistant Staphylococcus aureus isolate 256 in presence of cloxacillin by broth microdilution assay; summary of the method: as §2
[10] = tested on: Staphylococcus aureus; test: Synergistic antibacterial activity against multidrug-resistant Staphylococcus aureus isolate 1136 in presence of methicillin by broth microdilution assay
Summary of the method: (§4)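 Clinical MRSA isolate panel; compound and β-lactam tested alone and in combination by CLSI broth microdilution, compounds dissolved in DMSO, growth inhibition scored by eye, run in duplicate. FIC index = FIC(compound) + FIC(drug), each the MIC in combination divided by the MIC alone; an index ≤ 0.5 was called synergy.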

[11] = tested on: Staphylococcus aureus; test: Synergistic antibacterial activity against multidrug-resistant Staphylococcus aureus isolate 2490 in presence of amoxicillin by broth microdilution assay; summary of the method: as §4
[12] = tested on: Staphylococcus aureus; test: Synergistic antibacterial activity against multidrug-resistant Staphylococcus aureus isolate 2516 in presence of cloxacillin by broth microdilution assay; summary of the method: as §2
[13] = tested on: Staphylococcus aureus; test: Synergistic antibacterial activity against multidrug-resistant Staphylococcus aureus isolate 231 assessed as fractional Inhibitory concentration index in presence of meropenem by broth microdilution assay; summary of the method: as §1
[14] = tested on: Staphylococcus aureus; test: Synergistic antibacterial activity against multidrug-resistant Staphylococcus aureus isolate 417 in presence of amoxicillin by broth microdilution assay
[15] = tested on: Staphylococcus aureus; test: Synergistic antibacterial activity against multidrug-resistant Staphylococcus aureus isolate 200 assessed as fractional Inhibitory concentration index in presence of cefuroxime by broth microdilution assay; summary of the method: as §1
[16] = tested on: Staphylococcus aureus; test: Synergistic antibacterial activity against multidrug-resistant Staphylococcus aureus isolate 200 assessed as fractional Inhibitory concentration index in presence of methicillin by broth microdilution assay
[17] = tested on: Staphylococcus aureus; test: Synergistic antibacterial activity against multidrug-resistant Staphylococcus aureus isolate 3580 assessed as fractional Inhibitory concentration index in presence of cloxacillin by broth microdilution assay
[18] = tested on: Staphylococcus aureus; test: Synergistic antibacterial activity against multidrug-resistant Staphylococcus aureus isolate 1402 in presence of meropenem by broth microdilution assay; summary of the method: as §4
[19] = tested on: Staphylococcus aureus; test: Synergistic antibacterial activity against multidrug-resistant Staphylococcus aureus isolate 2224 in presence of cloxacillin by broth microdilution assay; summary of the method: as §4
[20] = tested on: Staphylococcus aureus; test: Synergistic antibacterial activity against multidrug-resistant Staphylococcus aureus isolate 2901 in presence of amoxicillin by broth microdilution assay; summary of the method: as §2
[21] = tested on: Staphylococcus aureus; test: Synergistic antibacterial activity against multidrug-resistant Staphylococcus aureus isolate 417 in presence of cloxacillin by broth microdilution assay
[22] = tested on: Staphylococcus aureus; test: Synergistic antibacterial activity against multidrug-resistant Staphylococcus aureus isolate 757 assessed as fractional Inhibitory concentration index in presence of amoxicillin by broth microdilution assay
[23] = tested on: Staphylococcus aureus; test: Synergistic antibacterial activity against multidrug-resistant Staphylococcus aureus isolate 3411 in presence of cloxacillin by broth microdilution assay
[24] = tested on: Staphylococcus aureus; test: Synergistic antibacterial activity against multidrug-resistant Staphylococcus aureus isolate 3589 assessed as fractional Inhibitory concentration index in presence of methicillin by broth microdilution assay
[25] = tested on: Staphylococcus aureus; test: Antibacterial activity against multidrug-resistant Staphylococcus aureus isolate 1344 by broth microdilution assay; summary of the method: as §3
[26] = tested on: Staphylococcus aureus; test: Synergistic antibacterial activity against multidrug-resistant Staphylococcus aureus isolate 1136 in presence of cefuroxime by broth microdilution assay; summary of the method: as §4
[27] = tested on: Staphylococcus aureus; test: Antibacterial activity against multidrug-resistant Staphylococcus aureus isolate 3267 by broth microdilution assay; summary of the method: as §3
[28] = tested on: Staphylococcus aureus; test: Synergistic antibacterial activity against multidrug-resistant Staphylococcus aureus isolate 3332 in presence of methicillin by broth microdilution assay; summary of the method: as §2
[29] = tested on: Staphylococcus aureus; test: Synergistic antibacterial activity against multidrug-resistant Staphylococcus aureus isolate 3332 assessed as fractional Inhibitory concentration index in presence of methicillin by broth microdilution assay
[30] = tested on: Staphylococcus aureus; test: Synergistic antibacterial activity against multidrug-resistant Staphylococcus aureus isolate 2516 assessed as fractional Inhibitory concentration index in presence of cefuroxime by broth microdilution assay; summary of the method: as §1
[31] = tested on: Staphylococcus aureus; test: Antibacterial activity against multidrug-resistant Staphylococcus aureus isolate 2728 by broth microdilution assay; summary of the method: as §3
[32] = tested on: Staphylococcus aureus; test: Synergistic antibacterial activity against multidrug-resistant Staphylococcus aureus isolate 1402 assessed as fractional Inhibitory concentration index in presence of amoxicillin by broth microdilution assay; summary of the method: as §1
[33] = tested on: Staphylococcus aureus; test: Synergistic antibacterial activity against multidrug-resistant Staphylococcus aureus isolate 358 in presence of cloxacillin by broth microdilution assay
[34] = tested on: Staphylococcus aureus; test: Synergistic antibacterial activity against multidrug-resistant Staphylococcus aureus isolate 85 in presence of cloxacillin by broth microdilution assay
[35] = tested on: Staphylococcus aureus; test: Synergistic antibacterial activity against multidrug-resistant Staphylococcus aureus isolate 1717 assessed as fractional Inhibitory concentration index in presence of amoxicillin by broth microdilution assay; summary of the method: as §1
[36] = tested on: Staphylococcus aureus; test: Synergistic antibacterial activity against multidrug-resistant Staphylococcus aureus isolate 231 in presence of meropenem by broth microdilution assay; summary of the method: as §4
[37] = tested on: Staphylococcus aureus; test: Synergistic antibacterial activity against multidrug-resistant Staphylococcus aureus isolate 1717 in presence of cloxacillin by broth microdilution assay; summary of the method: as §4
[38] = tested on: Staphylococcus aureus; test: Synergistic antibacterial activity against multidrug-resistant Staphylococcus aureus isolate 85 assessed as fractional Inhibitory concentration index in presence of amoxicillin by broth microdilution assay
[39] = tested on: Staphylococcus aureus; test: Synergistic antibacterial activity against multidrug-resistant Staphylococcus aureus isolate 2901 in presence of cefuroxime by broth microdilution assay; summary of the method: as §2

Q: With `CCCCCCCCCNc1ccc(F)c(C(N)=O)c1F` as the compound, how does the “fractional inhibitory concentration index (FICI)” value [1] read?
A: The value was 1.1.

Q: What about the MIC [2] of the same compound?
A: Its MIC is 4 µg/mL.

Q: And the MIC [3]?
A: The MIC was 4 µg/mL.

Q: And the MIC [4]?
A: The MIC was 16 µg/mL (≈ 53.6 µM).

Q: And the MIC [5]?
A: Its MIC is 1020 µg/mL (≈ 3430 µM).

Q: What about the MIC [6] of the same compound?
A: The MIC was 8 µg/mL.

Q: And the “fractional inhibitory concentration index (FICI)” value [7]?
A: The value was 1.1.

Q: What about the “fractional inhibitory concentration index (FICI)” value [8] of the same compound?
A: Its value is 1.1.

Q: And the MIC [9]?
A: The MIC was 1 µg/mL.

Q: And the MIC [10]?
A: The MIC was 4 µg/mL.

Q: And the MIC [11]?
A: The MIC was 8 µg/mL.

Q: And the MIC [12]?
A: Its MIC is 2 µg/mL.

Q: What about the “fractional inhibitory concentration index (FICI)” value [13] of the same compound?
A: The value was 0.6.

Q: And the MIC [14]?
A: The MIC was 8 µg/mL.

Q: What about the “fractional inhibitory concentration index (FICI)” value [15] of the same compound?
A: Its value is 1.

Q: What about the “fractional inhibitory concentration index (FICI)” value [16] of the same compound?
A: The value was 0.3.

Q: What about the “fractional inhibitory concentration index (FICI)” value [17] of the same compound?
A: The value was 0.5.

Q: What about the MIC [18] of the same compound?
A: The MIC was 4 µg/mL.

Q: And the MIC [19]?
A: Its MIC is 2 µg/mL.

Q: What about the MIC [20] of the same compound?
A: The MIC was 16 µg/mL.

Q: What about the MIC [21] of the same compound?
A: Its MIC is 2 µg/mL.

Q: And the “fractional inhibitory concentration index (FICI)” value [22]?
A: Its value is 0.3.

Q: And the MIC [23]?
A: Its MIC is 1 µg/mL.

Q: What about the “fractional inhibitory concentration index (FICI)” value [24] of the same compound?
A: Its value is 0.5.

Q: What about the MIC [25] of the same compound?
A: The MIC was 16 µg/mL (≈ 53.6 µM).

Q: And the MIC [26]?
A: The MIC was 2 µg/mL.

Q: And the MIC [27]?
A: Its MIC is 1020 µg/mL (≈ 3430 µM).

Q: What about the MIC [28] of the same compound?
A: Its MIC is 4 µg/mL.

Q: What about the “fractional inhibitory concentration index (FICI)” value [29] of the same compound?
A: The value was 0.3.

Q: What about the “fractional inhibitory concentration index (FICI)” value [30] of the same compound?
A: The value was 0.1.

Q: What about the MIC [31] of the same compound?
A: The MIC was 128 µg/mL (≈ 429 µM).

Q: And the “fractional inhibitory concentration index (FICI)” value [32]?
A: Its value is 1.

Q: What about the MIC [33] of the same compound?
A: The MIC was 1 µg/mL.

Q: What about the MIC [34] of the same compound?
A: Its MIC is 0.5 µg/mL.

Q: What about the “fractional inhibitory concentration index (FICI)” value [35] of the same compound?
A: Its value is 1.1.

Q: And the MIC [36]?
A: The MIC was 4 µg/mL.

Q: What about the MIC [37] of the same compound?
A: The MIC was 1 µg/mL.

Q: And the “fractional inhibitory concentration index (FICI)” value [38]?
A: The value was 0.

Q: And the MIC [39]?
A: The MIC was 2 µg/mL.
